From ChEMBL document CHEMBL4610044, “Synthesis and biological evaluation of novel indole-pyrazoline hybrid derivatives as potential topoisomerase 1 inhibitors” (Bioorg Med Chem Lett, 2020)
Active and inactive are the calls of the source. No cut-off for these calls is given here.

Experiments:
[1] = target: T1, DNA topoisomerase 1 (Homo sapiens) (UniProt P11387); experiment: Poison activity at Top1 (unknown origin) assessed as decrease in relaxed supercoiled DNA at 25 uM by […] based agarose gel electrophoresis relative to control; set-up: scale not given: the % may be the effect or the level left
T1 sequence (whole entry): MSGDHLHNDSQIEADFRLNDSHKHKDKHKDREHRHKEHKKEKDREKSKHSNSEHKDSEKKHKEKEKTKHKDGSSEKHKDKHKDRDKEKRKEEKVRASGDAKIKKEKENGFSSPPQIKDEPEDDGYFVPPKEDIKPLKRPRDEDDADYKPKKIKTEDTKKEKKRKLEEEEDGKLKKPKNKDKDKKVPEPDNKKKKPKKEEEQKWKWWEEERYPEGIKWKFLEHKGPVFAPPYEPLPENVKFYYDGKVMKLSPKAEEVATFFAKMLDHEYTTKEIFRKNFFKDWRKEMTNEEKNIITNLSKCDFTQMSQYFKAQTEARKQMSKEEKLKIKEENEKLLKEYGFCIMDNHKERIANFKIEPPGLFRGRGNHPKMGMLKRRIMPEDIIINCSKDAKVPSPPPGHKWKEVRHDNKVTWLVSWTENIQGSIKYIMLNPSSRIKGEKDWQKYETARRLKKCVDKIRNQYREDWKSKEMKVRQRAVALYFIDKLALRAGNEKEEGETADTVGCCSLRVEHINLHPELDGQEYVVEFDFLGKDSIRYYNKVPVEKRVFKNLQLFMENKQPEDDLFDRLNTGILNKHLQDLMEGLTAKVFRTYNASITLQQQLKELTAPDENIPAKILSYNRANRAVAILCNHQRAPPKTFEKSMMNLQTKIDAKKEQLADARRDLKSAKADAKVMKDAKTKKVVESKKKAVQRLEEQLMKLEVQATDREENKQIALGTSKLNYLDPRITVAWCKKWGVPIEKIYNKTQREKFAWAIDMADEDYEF

[2] = test system: Supercoiled DNA; experiment: Binding affinity to supercoiled DNA (unknnown origin) at 50 uM by SPR assay; type: nucleic-acid assay
[3] = target: T1, DNA topoisomerase 1 (Homo sapiens); experiment: Poison activity at Top1 (unknown origin) assessed as decrease in relaxed supercoiled DNA at 300 uM
How it was run: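 The screen used a Top1-mediated relaxation assay, with compounds at 300 µM and camptothecin as positive control. Supercoiled and relaxed/Top1-bound DNA were resolved as separate bands on agarose gel.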

[4] = target: T1, DNA topoisomerase 1 (Homo sapiens); experiment: Poison activity at Top1 (unknown origin) assessed as increase in supercoiled DNA at 125 uM by ethidium bromide staining based agarose gel electrophoresis relative to control
[5] = target: Supercoiled DNA; experiment: Binding affinity to supercoiled DNA (unknown origin) by SPR assay; type: nucleic-acid assay
[6] = test system: DNA; experiment: Binding affinity at Escherichia coli pBR322 DNA assessed as unwinding of supercoiled DNA incubated for 30 mins in presence of topoisomerase 1 by agarose gel based electrophoresis; type: nucleic-acid assay
[7] = target: T1, DNA topoisomerase 1 (Homo sapiens); experiment: Poison activity at Top1 (unknown origin) assessed as increase in supercoiled DNA by ethidium bromide staining based agarose gel electrophoresis
How it was run: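 In a semi-quantitative Top1 relaxation assay, compound was tested at several concentrations, including 25 and 125 µM, and camptothecin at 1, 5, 25 and 125 µM. Supercoiled DNA was quantified from gel bands as a percentage of total DNA.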

[8] = target: T1, DNA topoisomerase 1 (Homo sapiens); experiment: Poison activity at Top1 (unknown origin) assessed as increase in supercoiled DNA at 25 uM by […] relative to control

Row | Compound | Activity [1] [%] | Activity [2] | further results
1 | Cc1ccc(S(=O)(=O)n2cc(C3=NN(c4ccccc4)C(c4ccccc4Br)C3)c3ccccc32)cc1 (stereo not drawn) | < 40 | inactive | –
2 | O=S(=O)(c1ccccc1)n1cc(C2=NN(c3ccccc3)C(c3ccccc3Br)C2)c2ccccc21 (stereo not drawn) | < 40 | inactive | –
3 | COc1cc(C2CC(c3cn(S(=O)(=O)c4ccccc4)c4ccccc34)=NN2c2ccccc2)cc(OC)c1OC (stereo not drawn) | 40 to 79 | inactive | –
4 | Brc1ccccc1C1CC(c2c[nH]c3ccccc23)=NN1c1ccccc1 (stereo not drawn) | < 40 | inactive | Activity [3]: Active
5 | O=[N+]([O-])c1cccc(C2CC(c3cn(S(=O)(=O)c4ccccc4)c4ccccc34)=NN2c2ccccc2)c1 (stereo not drawn) | < 40 | inactive | –
6 | O=S(=O)(c1cccc2ccccc12)n1cc(C2=NN(c3ccccc3)C(c3ccccc3)C2)c2ccccc21 (stereo not drawn) | < 40 | inactive | –
7 | Cc1ccc(S(=O)(=O)n2cc(C3=NN(c4ccccc4)C(c4ccccc4)C3)c3ccccc32)cc1 (stereo not drawn) | 40 to 79 | inactive | –
8 | O=S(=O)(c1ccccc1)n1cc(C2=NN(c3ccccc3)C(c3ccccc3)C2)c2ccccc21 (stereo not drawn) | 40 to 79 | inactive | –
9 | CC(C)c1ccc(C2CC(c3cn(S(=O)(=O)c4cccc5ccccc45)c4ccccc34)=NN2c2ccccc2)cc1 (stereo not drawn) | 40 to 79 | inactive | –
10 | CC[C@@]1(O)C(=O)OCc2c1cc1n(c2=O)Cc2cc3ccccc3nc2-1 | – | – | Activity [4]: 48%
11 | COc1ccc(C2CC(c3cn(S(=O)(=O)c4ccccc4)c4ccccc34)=NN2c2ccccc2)cc1 (stereo not drawn) | 40 to 79 | inactive | –
12 | O=S(=O)(c1cccc2ccccc12)n1cc(C2=NN(c3ccccc3)C(c3cccc4ccccc34)C2)c2ccccc21 (stereo not drawn) | < 40 | inactive | –
13 | COc1ccc(C2CC(c3cn(S(=O)(=O)c4cccc5ccccc45)c4ccccc34)=NN2c2ccccc2)cc1 (stereo not drawn) | < 40 | inactive | –
14 | O=S(=O)(c1cccc2ccccc12)n1cc(C2=NN(c3ccccc3)C(c3ccccc3Br)C2)c2ccccc21 (stereo not drawn) | < 40 | inactive | –
15 | O=S(=O)(c1ccccc1)n1cc(C2=NN(c3ccccc3)C(c3ccc(Cl)cc3)C2)c2ccccc21 (stereo not drawn) | < 40 | inactive | –
16 | CC(C)c1ccc(C2CC(c3cn(S(=O)(=O)c4ccccc4)c4ccccc34)=NN2c2ccccc2)cc1 (stereo not drawn) | 40 to 79 | inactive | –
17 | COc1cc(C2CC(c3cn(S(=O)(=O)c4ccc(C)cc4)c4ccccc34)=NN2c2ccccc2)cc(OC)c1OC (stereo not drawn) | 40 to 79 | inactive | –
18 | COc1ccc(C2CC(c3cn(S(=O)(=O)c4ccc(C)cc4)c4ccccc34)=NN2c2ccccc2)cc1 (stereo not drawn) | < 40 | inactive | –
19 | CC[n+]1c(-c2ccccc2)c2cc(N)ccc2c2ccc(N)cc21 [HOMIDIUM BROMIDE] | – | – | Kd [5]: 1200 nM; Activity [6]: Active
20 | Cc1ccc(S(=O)(=O)n2cc(C3=NN(c4ccccc4)C(c4cccc5ccccc45)C3)c3ccccc32)cc1 (stereo not drawn) | 40 to 79 | inactive | –
21 | O=S(=O)(c1ccccc1)n1cc(C2=NN(c3ccccc3)C(c3cccc4ccccc34)C2)c2ccccc21 (stereo not drawn) | > 80 | inactive | Activity [7]: Dose-dependent effect; Activity [4]: 74%; Activity [8]: 61%; Activity [6]: inactive
22 | Cc1ccc(C2CC(c3cn(S(=O)(=O)c4ccccc4)c4ccccc34)=NN2c2ccccc2)cc1 (stereo not drawn) | < 40 | inactive | Activity [3]: Active
23 | Cc1ccc(S(=O)(=O)n2cc(C3=NN(c4ccccc4)C(c4ccc(C(C)C)cc4)C3)c3ccccc32)cc1 (stereo not drawn) | < 40 | inactive | –
24 | O=S(=O)(c1cccc2ccccc12)n1cc(C2=NN(c3ccccc3)C(c3ccc(Cl)cc3)C2)c2ccccc21 (stereo not drawn) | < 40 | inactive | –
